High-throughput results deposited in PubChem BioAssay by The Scripps Research Institute Molecular Screening Center.
An excerpt weighted towards active compounds, which were near 2.7% of everything screened.
PAFAH1B3 inh: PAFAH1B3 enzyme inhibitors, primary screen, biochemical, fluorescence polarization, human | 0.28% of 340,000 active | recombinant PAFAH1B3, FP-rhodamine probe | Platelet-activating factor acetylhydrolase IB subunit alpha1 (Homo sapiens), Q15102 | inhibition, % at 3.39 µM | AID 492972, 2010;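 active = inhibition above the screen-wide average of all tested compounds plus 3 SD, cut at about 25% in these data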;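 note: 0% = enzyme with DMSO only and 100% = wells lacking PAFAH1B3 protein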
Target sequence (Q15102 whole entry, looked up): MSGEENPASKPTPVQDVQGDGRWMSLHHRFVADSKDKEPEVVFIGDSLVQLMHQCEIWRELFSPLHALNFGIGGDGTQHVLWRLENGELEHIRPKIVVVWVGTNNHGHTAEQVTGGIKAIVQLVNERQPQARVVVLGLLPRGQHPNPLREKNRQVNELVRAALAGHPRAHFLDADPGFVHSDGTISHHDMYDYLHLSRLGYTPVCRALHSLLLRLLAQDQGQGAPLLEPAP
RBBP9 inh: human RBBP9 inhibitors, primary screen, biochemical, fluorescence polarization, FP-Rh probe, HTS; inhibition, % at 7.94 µM; AID 1515, 2009; recombinant RBBP9; 0.2% of 220,000 active;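 active = inhibition above the campaign mean of all tested compounds plus 3 SD, cut at about 14% in these data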;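 note: plate controls were DMSO wells with RBBP9 for no effect and wells lacking RBBP9 protein for full effect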
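system = RBBP9 protein | input = RBBP9 at 2.5 µM in dispensed solution, before mixing | measured by = fluorescence polarization (mP), excitation 525 nm, emission 598 nm | incubation = enzyme-compound preincubation 30 min, then probe labeling 45 min, 25 °C | buffer or medium = Tris-NaCl-Pluronic buffer, pH 8.0 | compound = single dose 7.94 µM | also added = FP-Rh probe, 375 nM dispensing solution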
PAFAH1B2 FP inh: PAFAH1B2 enzyme inhibitors, primary screen, biochemical, fluorescence polarization, human. 1.2% of 340,000 active. inhibition, % at 3.39 µM. AID 492953, 2010. recombinant PAFAH1B2, FP-rhodamine activity probe;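 active = inhibition above the mean of all tested compounds plus 3 SD, cut at about 24% in these data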;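 note: 0% = enzyme with DMSO and 100% = wells lacking PAFAH1B2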
Target sequence (P68402 whole entry, looked up): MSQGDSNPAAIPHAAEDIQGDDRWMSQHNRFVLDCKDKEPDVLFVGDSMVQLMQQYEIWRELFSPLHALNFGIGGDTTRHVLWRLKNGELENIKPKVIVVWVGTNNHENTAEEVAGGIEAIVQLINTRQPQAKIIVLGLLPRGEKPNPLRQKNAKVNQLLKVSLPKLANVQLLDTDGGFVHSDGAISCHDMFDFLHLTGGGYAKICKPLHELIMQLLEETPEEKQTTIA
pPAFAH inh: pPAFAH enzyme inhibitors, primary screen, biochemical, fluorescence polarization, human; Platelet-activating factor acetylhydrolase (Homo sapiens), Q13093; recombinant pPAFAH, FP-rhodamine probe fluorescence polarization; inhibition, % at 3.39 µM; 1.5% of 330,000 active; AID 463082, 2010;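 active = inhibition above the mean inhibition across the screen plus 3 SD, cut at about 25% in these data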;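 note: inhibitors block binding of the rhodamine activity-based probe so polarization drops; 0% = enzyme with DMSO and 100% = wells lacking pPAFAH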
PAFAH2 FP inh: PAFAH2 enzyme inhibitors, primary screen, biochemical, fluorescence polarization, human. recombinant PAFAH2, FP-rhodamine activity probe. inhibition, % at 3.39 µM. 0.99% of 340,000 active;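 active = inhibition above the mean over all tested compounds plus 3 SD, cut at about 30% in these data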;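 note: inhibitors block probe labeling of enzyme so polarization drops; 0% = enzyme with DMSO and 100% = wells lacking PAFAH2 protein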
* = called active by the depositor; x = no result given.

SMILES	PAFAH1B3 inh	RBBP9 inh	PAFAH1B2 FP inh	pPAFAH inh	PAFAH2 FP inh
Cc1ccc(S(=O)(=O)N(C)CC(=O)O/N=C(\N)c2cccc([N+](=O)[O-])c2)cc1	4	1	4	6	-7
O=C(OCC(=O)N1CCc2ccccc2C1)c1ccc(F)cc1Cl	8	x	5	-2	2
O=C(COC(=O)C12CC3CC(CC(O)(C3)C1)C2)Nc1ccccc1OC(F)F	5	-6	8	4	21
COc1ccccc1-c1c(C)nn2c(N3CCN(Cc4ccccc4)CC3)cc(C)nc12	1	-9	4	28*	3
CNC(=O)c1cc(S(=O)(=O)Nc2ccc(C)cc2C)ccc1C	3	x	-3	30*	0
Cc1ccc(NC(=O)CNc2cccc(S(=O)(=O)N3CCCCC3)c2)cc1F	2	x	-2	31*	-5
O=C(c1ccco1)N1CCN(Cc2nc(-c3cccs3)no2)CC1	2	-6	4	-5	7
CC1Cc2ccccc2N1C(=O)COC(=O)/C=C/c1ccc(F)cc1 (stereo unspecified)	2	x	3	-1	23
CCCc1nnc(NC(=O)C23CC4CC(CC(C4)C2)C3)s1	3	x	25*	x	4
N=c1c[n+](-c2ccc(Cl)cc2)[n-]o1	-1	-8	31*	9	9
Cc1nn(S(=O)(=O)c2ccc(Br)cc2)c(C)c1S(=O)(=O)N1CCOCC1	12	x	5	2	3
COc1cc(/C=C2/C(=O)c3cccc([N+](=O)[O-])c3C2=O)c(Br)cc1O	40*	3	17	32*	40*
O=C(NNC(=O)c1csc(N2CCOCC2)n1)c1ccc(=O)[nH]c1	3	x	4	1	4
Cc1ccccc1NS(=O)(=O)c1ccc(C2CNC(=O)C2)cc1 (stereo unspecified)	4	0	4	33*	-1
COc1ccc(C=O)cc1Oc1nc(Cl)ncc1F	4	-1	1	1	-3
N#CC1=C(N)Oc2c(ccc3cccnc23)C1c1cccnc1 (stereo unspecified)	10	0	2	10	8
CC1CCCC(NC(=O)COC(=O)Cc2ccc(Cl)cc2)C1C (stereo unspecified)	15	x	20	28*	16
CN(CC(=O)Nc1cccc(F)c1)C(=O)c1ccc(COc2ccccc2)o1	7	x	7	5	0
Oc1cccc(O)c1O	x	x	x	96*	x
Cc1ccc(Nc2c(-c3ccccn3)nc3ccc(C)cn23)cc1	5	-2	8	28*	-3
CN(Cc1ccccc1)C(=O)C1CCCN(Cc2cccc(Cl)c2)C1 (stereo unspecified)	8	-5	1	2	5
O=c1c(Sc2ccccc2)c(C(F)(F)F)[nH]n1-c1ccccc1	-1	-10	29*	7	4
Cc1ccc(NS(=O)(=O)c2cccc(C(=O)NCCCN3CCOCC3)c2)cc1	-1	x	1	34*	10
CC(=O)N1c2ccc(S(=O)(=O)NCCc3ccc(Cl)cc3)cc2CC1C (stereo unspecified)	-3	x	16	30*	-2
COc1ccc(CCNC(=O)COC(=O)/C=C/c2ccc(OCC#N)c(OC)c2)cc1OC	-9	-2	5	3	11
SMILES	PAFAH1B3 inh	RBBP9 inh	PAFAH1B2 FP inh	pPAFAH inh	PAFAH2 FP inh
CCCCCCSc1nc(O)c(C2OC(=O)c3c2ccc(OC)c3OC)c(=O)n1CC (stereo unspecified)	3	-3	24	31*	15
O=[N+]([O-])c1ccc(C=Nc2ccc(Cl)c([N+](=O)[O-])c2)s1	16	-7	13	x	60*
Cc1nn(CC2CC2)c(=O)n1-c1ccc(F)cc1	3	-1	4	-2	1
Cc1oc2cc(Br)c(O)c(Br)c2c1-c1ccccc1	-4	x	16	17	72*
CCCCn1c(NS(=O)(=O)c2ccc(C)cc2)c(S(=O)(=O)c2ccccc2)c2nc3ccccc3nc21	72*	0	34*	4	49*
O=C(/C=C/c1ccc(O)c(O)c1)OCCc1ccccc1	11	x	34*	11	-4
CC(C)N1CC=C2C(C#N)=C(N)C(C#N)(C#N)[C@H](c3ccoc3)[C@H]2C1	x	-2	x	29*	x
CCOC(=O)c1c(NC(=O)/C=C/C(=O)O)sc(C)c1-c1ccc(F)cc1	0	11	9	26*	6
CN(CC(=O)NCC(c1ccco1)N1CCCCC1)S(=O)(=O)c1ccc(Cl)cc1 (stereo unspecified)	2	x	5	1	4
COc1ccc(NC(=O)N2CCCC(c3nc(-c4ccc(C(C)C)cc4)no3)C2)cc1 (stereo unspecified)	-7	-5	30*	21	-9
CCCc1nc2c(=O)n(C)c(=O)nc-2n(C)n1	78*	0	36*	x	60*
COc1cc(/C=C/C(=O)O)ccc1OS(=O)(=O)c1c(C)c(C)cc(C)c1C	-4	x	26*	7	8
O=C1/C(=C/c2cccs2)SC(=S)N1NS(=O)(=O)c1ccccc1	4	-9	-2	3	8
O=C(OC1CCCC1)c1ccc(Cl)cc1Cl	3	x	1	x	-2
O=C1CC(c2cccc(Cl)c2)c2cc3c(cc2N1)CCC3 (stereo unspecified)	1	-5	-1	28*	7
CN(C)c1cc[n+](CC(=O)N2CCCc3ccccc32)cc1	10	-2	4	3	-2
Cc1ccc(NC(=O)O/N=C/c2ccc(F)cc2)cc1	10	x	10	-2	5
C=C(c1ccccc1)c1ccccc1N	13	x	9	4	4
O=C(CSc1n[nH]c(-c2ccc(S(=O)(=O)NC3CCCCC3)cc2)n1)N1CCCC1	10	5	13	28*	3
Cc1ccc(/C=N/OC(=O)c2nn(C)cc2Cl)cc1	2	-2	28*	0	13
O=C(C[C@@H]1C/C=C\C[C@@H](Cc2ccc(F)cc2)C(=O)OC[C@@H]2CCCN2C1=O)NCCO	4	x	47*	0	3
O=C(Nc1ccc2c(c1)C(=O)NC2=O)c1ccc2ncsc2c1	-56	-8	-27	0	-55
Cc1ccc(C2SCCN2C(=O)c2ccc([N+](=O)[O-])cc2)cc1 (stereo unspecified)	3	-5	24*	1	-6
Cc1noc(C)c1COc1ccc(C(=O)OCC(=O)Nc2ccc(S(N)(=O)=O)cc2)cc1	5	x	5	0	-1
N/N=C(\c1ccccc1)c1cc(Br)ccc1N	3	x	7	1	-3
Cc1ccc(NS(=O)(=O)c2ccc(C(=O)N3CCN(S(=O)(=O)c4ccccc4)CC3)cc2)cc1	-2	x	4	19	1
